# Source: PubChem BioAssay
# Compounds with a hit are over-represented: about 3.5% of the library has one in this group of screens.
# RGS4 inh – inhibitors of human RGS4 | P49798 | HEK293 M3R/RGS4 inducible, Fluo-4 calcium flux; active compounds read high; triggered by carbachol at its EC20 | B-score at 10 µM | hit rate 0.45% among 310,000;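 active = B-score, a plate-corrected calcium signal, over three deviations above library mean, with baseline fluorescence within five deviations of library mean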;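 also: RGS4 expression induced by doxycycline in cells with stable M3 receptor; B-score is computed from the integrated fluorescence ratio over baseline after carbachol; higher B-score means a larger calcium signal and so more RGS4 inhibition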
# Target sequence (P49798 whole entry, looked up): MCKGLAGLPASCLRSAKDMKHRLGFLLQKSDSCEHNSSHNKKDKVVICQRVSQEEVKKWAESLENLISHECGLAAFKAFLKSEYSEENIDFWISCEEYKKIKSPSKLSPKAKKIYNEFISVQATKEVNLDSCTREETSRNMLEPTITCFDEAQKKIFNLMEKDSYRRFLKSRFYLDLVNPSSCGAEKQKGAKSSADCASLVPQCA
# MrgX1 antagonist – blocks BAM8-22 activation of human MrgX1 receptor | MRGX1-HEK293 calcium flux, Fluo-4, BAM8-22 antagonism; active compounds read low | B-score at 10 µM | hit rate 1.3% among 310,000 | AID 588676;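 active = calcium-response B-score plate-corrected more than 3 library SD below zero, starting fluorescence within 5 deviations, no agonist response on first addition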;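 also: peak minus trough fluorescence over baseline after final BAM8-22 challenge near maximal dose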
# Target sequence (Q96LB2 whole entry, looked up): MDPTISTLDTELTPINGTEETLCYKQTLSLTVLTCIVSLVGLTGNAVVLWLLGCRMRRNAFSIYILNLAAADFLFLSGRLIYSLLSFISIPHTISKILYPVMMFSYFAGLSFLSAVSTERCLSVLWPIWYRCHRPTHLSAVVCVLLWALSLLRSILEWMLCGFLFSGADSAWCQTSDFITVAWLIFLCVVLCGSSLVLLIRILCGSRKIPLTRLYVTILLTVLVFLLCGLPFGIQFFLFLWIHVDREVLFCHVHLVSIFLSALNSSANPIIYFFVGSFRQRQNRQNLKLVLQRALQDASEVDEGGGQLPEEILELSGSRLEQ
# RGS4 pot – potentiators or activators of RGS4 | B-score at 10 µM | hit rate 0.92% among 310,000 | HEK293 M3R/inducible RGS4, carbachol calcium flux Fluo4; active compounds read low;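 active = B-score of the integrated calcium signal more than 4 SD below the library mean, with starting fluorescence not abnormally high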;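 also: negative B-score means reduced calcium response which marks RGS4 activation or potentiation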
#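 Detection: kinetic calcium fluorescence imaging with Fluo4-AM dye, 2 µM / Material: HEK293 cells with stable M3R and inducible RGS4 / Schedule: recording 10 s baseline at 1 Hz, 100 s post-agonist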
# MrgX1 agonist – human MrgX1 receptor agonism, primary screen; MrgX1-HEK293 cells, Fluo-4 calcium fluorescence, agonist mode; active compounds read high; Q96LB2; hit rate 0.44% among 310,000; B-score at 10 µM;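 active = calcium response B-score plate-corrected fluorescence ratio at least 3 library SD, with starting fluorescence B-score inside 5 SD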
#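 Assay system: stable human MrgX1 HEK293 cell line. Quantity: 15,000 cells per well. Schedule: cells plated overnight, dye loaded 0.5 h 37 °C, 0.5 h room temperature. Detection: Fluo-4 NW calcium-flux fluorescence, kinetic read. Read-out basis: peak-minus-minimum fluorescence over baseline, converted to B scores. Control set: positive and negative control wells on each plate.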
# MrgX1 PAM – allosterically activates human MrgX1 receptor signaling; Q96LB2; MrgX1-HEK293, Fluo-4 calcium flux, FDSS; active compounds read high; B-score at 10 µM; hit rate 0.63% among 310,000; AID 588675;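 active = plate-corrected calcium response at least 3 library SD above typical, normal starting fluorescence, not activating the receptor alone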;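 also: compound read alongside a low EC10 to EC30 dose of BAM8-22 agonist; peak minus trough fluorescence over baseline measured at the second addition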
# MrgX1 allo conf – human MrgX1 positive allosteric modulation, re-confirmation | AID 602413 | hit rate 13% among 1,200 | shares compounds with MrgX1 PAM | MrgX1-HEK293, Fluo-4 calcium fluorescence, FDSS | activation (ratio percentage), % at 10 µM;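 active = ratio at least 3 SD above the weak peptide control, stable starting fluorescence, no direct agonism earlier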;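 also: compound followed by low BAM8-22 agonist challenge near EC20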
# HEK293 Ca flux – activity in parental HEK293 cells lacking MrgX1; shares compounds with MrgX1 antagonist; Fluo-4 calcium fluorescence, FDSS; fluorescence ratio F(max-min)/F0 at 10 µM; hit rate 2% among 4,000; AID 624111;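 active = duplicate-averaged calcium fluorescence ratio at least three times the standard deviation of buffer wells, a nonspecific response in parental cells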
# HEK293 Ca counter – activity in parental HEK293 cells without MrgX1; shares compounds with MrgX1 antagonist; parental HEK293 calcium flux, Fluo-4 fluorescence ratio; active compounds read high; fluorescence ratio F(max-min)/F0 at 10 µM; hit rate 0.4% among 4,000;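 active = calcium fluorescence ratio, averaged over duplicates, at least 3 SD of the buffer-well ratio, meaning a nonspecific response in receptor-free cells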;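 also: untransfected parental HEK293 lacking MrgX1 used as counterscreen for MrgX1 allosteric activators; fluorescence change taken during the second addition on a kinetic imager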
# HEK293 Ca cntr2 – counter-screen for MrgX1 activators: effect in parental HEK293 cells | Fluo-4 calcium fluorescence (FDSS); active compounds read high | hit rate 8.7% among 4,000 | AID 624115 | shares compounds with MrgX1 antagonist | fluorescence ratio F(max-min)/F0 at 10 µM;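 active = calcium fluorescence ratio at least three times the spread of buffer wells, meaning a non-specific response in parental cells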
# * marks the source's active call; other numbers are inactive results; i = inactive; · = no result given.
SMILES,RGS4 inh,MrgX1 antagonist,RGS4 pot,MrgX1 agonist,MrgX1 PAM,MrgX1 allo conf,HEK293 Ca flux,HEK293 Ca counter,HEK293 Ca cntr2
COc1cc2nc(C3CCC3)n(NC(=O)c3ccco3)c(=O)c2cc1OC,i,i,i,i,i,·,·,·,·
COc1cc(C(C[N+](=O)[O-])c2c(C)cc3ccccn23)ccc1O (stereo unspecified),i,i,i,i,i,·,·,·,·
Cc1cc(C)n(-c2ccc(C(=O)NC3CCCCC3)cc2)n1,i,i,i,i,9.8*,i,i,i,i
CCOc1ccccc1NC(=O)CSc1ccccc1,i,i,i,i,6.9*,i,i,i,i
Cc1ccc(S(=O)(=O)N(Cc2cccc(F)c2)C(=O)N2CCN(C)CC2)cc1,i,i,i,i,i,·,·,·,·
CCN1CCN(c2nc(C)c3c(n2)CC(C)CC3=O)CC1 (stereo unspecified),i,i,i,i,8*,i,i,i,i
CCOC(=O)c1c(NC(=O)CN2CCOCC2)sc2c1CCCC2,i,i,i,i,7.1*,i,i,i,i
N#Cc1cccc(NC(=O)CNc2cccc(S(=O)(=O)N3CCCCC3)c2)c1,i,i,i,i,i,·,·,·,·
COc1cc(/C=C2/C(=N)N3C(=NC2=O)SN=C3S(=O)(=O)C(C)C)ccc1OC(=O)c1ccco1,i,i,i,i,38*,37%*,i,i,i
CC(C)CCNC(=O)c1cc(-c2cccs2)nc2ccccc12,i,i,i,i,i,·,·,·,·
Cc1cc(C)c(OCC(=O)Nc2ccccc2N2CCOCC2)c(C)c1,i,i,i,i,6.9*,i,i,i,i
Cc1ccccc1Nc1nc(N)nc(CN2CCN(Cc3ccc4c(c3)OCO4)CC2)n1,i,i,i,i,8*,i,i,i,i
O=C(Nc1nccs1)c1csc2c1CCCC2,i,i,i,i,12*,i,i,i,i
Cc1ccc(Cn2c(-c3nonc3N)nc3ccccc32)cc1,i,i,i,i,i,·,·,·,·
Cc1cccc(NC(=O)c2sc3nc(-c4ccccc4)cn3c2C)n1,i,i,i,i,i,·,·,·,·
CC1(C)c2ccccc2N(CC(N)=O)C12C=Cc1ccccc1O2 (stereo unspecified),i,i,i,i,6.8*,i,i,i,i
COCCn1cnnc1SCC(=O)Nc1cc(OC)c([N+](=O)[O-])cc1C,i,i,i,i,i,·,·,·,·
CN(C(=O)C1CCCCC1)C1CCS(=O)(=O)C1 (stereo unspecified),i,i,i,i,i,·,·,·,·
BrC(=C\c1ccccc1)/C=N/Nc1nc(N2CCOCC2)nc(N2CCOCC2)n1,i,i,i,i,i,·,·,·,·
CCc1ccc(/C=C2\SC(=S)N(CCCC(=O)Nc3ccccc3C(=O)O)C2=O)cc1,i,i,i,i,i,·,·,·,·
COC(=O)c1sc(NC(=S)NC(=O)c2ccccc2C)nc1C,i,i,i,i,7.3*,i,i,i,56*
COn1c(SC2CCCCC2)nc2ccccc2c1=O,i,i,i,i,29*,49%*,i,i,i
O=C(O)c1ccccc1C(=O)Nc1ccccc1,i,i,i,i,i,·,·,·,·
O=C(NCc1cccc(Cl)c1)c1cc(=O)[nH]c2ccccc12,i,i,i,i,i,·,·,·,·
C=C(C)COc1ccc(-c2[nH]ncc2-c2ccccc2OC)c(O)c1,i,i,i,i,18*,i,i,i,i
SMILES,RGS4 inh,MrgX1 antagonist,RGS4 pot,MrgX1 agonist,MrgX1 PAM,MrgX1 allo conf,HEK293 Ca flux,HEK293 Ca counter,HEK293 Ca cntr2
CCOC(=O)N1CCC(N2C(=O)c3ccccc3C2Nc2ccc(S(=O)(=O)N3CCCCC3)cc2)CC1 (stereo unspecified),i,i,i,i,i,·,·,·,·
CC(=O)/C(=C(/O)c1ccccc1)c1nc2ccccc2[nH]1,i,i,i,i,12*,i,i,i,i
O=C(COC(=O)c1cccc(O)c1)Nc1ccc(OC(F)F)cc1,i,i,i,i,10*,i,i,i,i
CC(CCc1ccccc1)NC(=S)NC(=O)c1ccco1 (stereo unspecified),i,i,i,i,14*,i,i,i,i
CCOc1ccc(-c2[nH]ncc2Oc2ccccc2OCC)c(O)c1,i,i,i,i,6.7*,i,i,i,i
COc1ccccc1COc1ccc2c(C)c(CC(=O)O)c(=O)oc2c1C,i,i,i,i,13*,i,i,i,i
CCCn1c(=O)c(C(=O)NCCCc2ccccc2)c(O)c2ccccc21,i,i,i,i,6.8*,i,i,i,i
O=C1N=c2ccccc2=C1c1sc(NS(=O)(=O)c2ccccc2)nc1O,i,i,i,i,21*,i,i,i,i
Cc1cccc(C)c1NC(=O)CN(C)C(=O)c1cccc(S(=O)(=O)N2CCN(c3ccc(F)cc3)CC2)c1,i,i,i,i,9*,i,i,i,i
COc1ccccc1CNC(=O)CCCNC(=O)c1ccc(Cl)cc1,i,i,i,i,i,·,·,·,·
C/C(=N\NC(=O)CSc1nc(C)cc(C)n1)c1cccc([N+](=O)[O-])c1,i,i,i,i,i,·,·,·,·
COc1ccc(OC)c(NC(=O)CSc2nc(=O)n(CCN3CCOCC3)c3c2CCCC3)c1,i,i,i,i,i,·,·,·,·
CC(C)CC(c1nnnn1Cc1ccccc1)N1CCN(C(=O)c2ccco2)CC1 (stereo unspecified),i,i,i,i,i,·,·,·,·
Cc1ccc(-c2cc3onc(-c4ccccc4)c3c(=O)n2C)cc1,·,i,·,i,21*,i,i,i,i
Cc1sc2ncnc(N3CCCC(C)C3)c2c1C (stereo unspecified),i,i,i,i,28*,25%*,i,i,i
Cc1sc2ncn(CC(=O)N3CCN(c4ccc(F)cc4)CC3)c(=O)c2c1S(=O)(=O)N1CCOCC1,i,i,i,i,i,·,·,·,·
